According to ChEMBL document CHEMBL1145810, “Synthesis and complement inhibitory activity of B/C/D-ring analogues of the fungal metabolite 6,7-diformyl-3',4',4a',5',6',7',8',8a'-octahydro-4,6',7'-trihydroxy- 2',5',5',8a'-tetramethylspiro[1'(2'H)-naphthalene-2(3H)-benzofuran]” (J Med Chem, 2003):

How the values were obtained:
[1] = Inhibitory activity against proteolytic release of C3a in activated human serum was determined; assay type: functional
Outline: (§1)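 Human serum (73% of final volume) equilibrated with a range of compound concentrations dissolved in 0.10 M HEPES, 0.15 M NaCl, pH 7.4. Serum then activated with heat-aggregated IgG, and C5a[desArg] and C3a[desArg] quantified. Fractional inhibition taken relative to the no-compound sample and to the background level without aggregated IgG. n = 3 (one compound n = 2).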

[2] = Inhibitory activity against proteolytic release of C5a in activated human serum was determined; assay type: functional; outline: as §1
Homo sapiens = species: Homo sapiens; experiment: Ability to inhibit complement-mediated erythrocyte lysis (hemolysis) in human serum; assay type: functional, organism-based
Outline: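 Antibody-sensitized sheep erythrocytes incubated with compound and diluted human serum, 60 min at 37 °C. Cells pelleted by centrifugation; released hemoglobin read at 410 nm in supernatant. Each sample paired with a serum-free control for complement-independent lysis, which was subtracted. Fractional inhibition taken relative to the no-compound sample.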

Oryctolagus cuniculus = species: Oryctolagus cuniculus; experiment: Ability to inhibit lysis of rabbit erythrocytes by the alternative complement pathway was determined; assay type: functional, organism-based
Outline: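 Alternative-pathway hemolysis of rabbit erythrocytes. Cells incubated with compound and human serum for 60 min at 37 °C. Supernatant hemoglobin read at 410 nm after centrifugation. Serum-free background was subtracted and inhibition taken relative to the no-compound sample.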

Row | IC50 [1] [mM] | IC50 [2] [mM] | IC50 (Oryctolagus cuniculus) [mM] | SMILES | IC50 (Homo sapiens) [mM]
1 | 13 | 8 |  | COc1ccc(C=O)c2c1CC1(CCCCC1)O2 | 
2 | 22 | 5 | 2.2 | COc1ccc(C(=O)O)c2c1CC1(CCCCC1)O2 | 1.3
3 |  |  | 1.9 | COc1cc(C=O)c(C(=O)O)c2c1CC1(CCCCC1)O2 | 1.7
4 |  |  | 1.2 | COc1cc(C(=O)O)c(C(=O)O)c2c1CC1(CCCCC1)O2 | 0.8
5 |  | 0.5 | 0.73 | COc1cc(C(=O)O)c(C=O)c2c1CC1(CCCCC1)O2 | 0.16

The remaining lines, values behind:

Row | SMILES | IC50 [1] [mM] | IC50 [2] [mM] | IC50 (Oryctolagus cuniculus) [mM] | IC50 (Homo sapiens) [mM]
6 | COc1cc2c(c3c1CC1(CCCCC1)O3)C(=O)OC2 | 0.7 | 1.3 |  | 
7 | O=C(O)c1ccc(O)cc1O [2,4-DIHYDROXYBENZOIC ACID] |  | 22 |  | 
8 | C[C@@H]1CCC2C(C)(C)[C@H](O)[C@H](O)C[C@]2(C)C12Cc1c(O)cc(C(=O)O)c(C=O)c1O2 (stereo partly drawn) |  | 3 | 0.33 | 0.57
9 | O=C(O)c1cc(O)c2c(c1)OC1(CCCCC1)C2 |  |  | 3.8 | 1.5
10 | COc1ccc(C(=O)O)c(O)c1CC1=CCCCC1 |  |  |  | 2.1
11 | O=C(O)c1ccc(O)c2c1OC1(CCCCC1)C2 |  |  |  | 3
12 | COc1cc(C(=O)O)cc(O)c1CC1=CCCCC1 |  |  | 3.5 | 0.82
13 | O=C(O)c1ccccc1O [SALICYLIC ACID] |  | 21 |  | 
14 | COc1cc(C(=O)O)cc2c1CC1(CCCCC1)O2 |  |  | 2.2 | 0.53
